# Data published in ChEMBL document CHEMBL2375260, “Antifungal agents from Pseudallescheria boydii SNB-CN73 isolated from a Nasutitermes sp. termite” (J Nat Prod, 2013).
# pIC50: −log10 of the molar value.
# Key:
# Trichophyton rubrum = experiment: Antifungal activity against Trichophyton rubrum SNB-TR1 assessed as growth inhibition after 5 days by […]; format: functional; details: SNB-TR1, 120 h
# Aspergillus fumigatus = experiment: Antifungal activity against Aspergillus fumigatus SNB-AF1 assessed as growth inhibition after 24 hrs by […]; format: functional; details: SNB-AF1, 24 h
# [1] = Selectivity index, ratio of IC50 for human MDA435 cells to MIC for Escherichia coli ATCC 25922; format: functional
# Procedure, shortened: (§1)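 Selectivity index is calculated as SI = IC50/MIC. IC50 is the cytotoxicity measured in MDA435 cells (melanoma, previously described as mammary carcinoma). MIC is the EUCAST reference-protocol value for the given microbial strain.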
# [2] = Selectivity index, ratio of IC50 for human MDA435 cells to MIC for Staphylococcus aureus ATCC 29213; format: functional; procedure, shortened: as §1
# [3] = Selectivity index, ratio of IC50 for human MDA435 cells to MIC for Trichophyton rubrum SNB-TR1; format: functional; procedure, shortened: as §1
# [4] = Selectivity index, ratio of IC50 for human MDA435 cells to MIC for Aspergillus fumigatus SNB-AF1; format: functional; procedure, shortened: as §1
# [5] = Selectivity index, ratio of IC50 for human MDA435 cells to MIC for Candida parapsilosis ATCC 22019; format: functional; procedure, shortened: as §1
# [6] = Cytotoxicity against human MDA435 cells assessed as growth inhibition; format: functional, cell-based; details: MDA-MB-435
# [7] = Selectivity index, ratio of IC50 for human MDA435 cells to MIC for Candida albicans ATCC 10231; format: functional; procedure, shortened: as §1
# KB = experiment: Cytotoxicity against human KB cells assessed as growth inhibition; format: functional, cell-based
# Staphylococcus aureus = experiment: Antibacterial activity against Staphylococcus aureus ATCC 29213 assessed as growth inhibition after 24 hrs by […]; format: functional; details: ATCC 29213, 24 h
# Escherichia coli = experiment: Antibacterial activity against Escherichia coli ATCC 25922 assessed as growth inhibition after 24 hrs by […]; format: functional
# Candida parapsilosis = experiment: Antifungal activity against Candida parapsilosis ATCC 22019 assessed as growth inhibition after 18 hrs by […]; format: functional; details: Lodderomyces parapsilosis, ATCC 22019, 18 h
# Candida albicans = experiment: Antifungal activity against Candida albicans ATCC 10231 assessed as growth inhibition after 18 hrs by […]; format: functional; details: ATCC 10231, 18 h
# MCF7 [8] = experiment: Cytotoxicity against human MCF7 cells assessed as inhibition of FBS-induced cellular growth; format: functional, cell-based
# MCF7 [9] = experiment: Cytotoxicity against human MCF7 cells assessed as inhibition of IGF1-induced cellular growth; format: functional, cell-based
molecule,measurement,setting,value
CCC(C)n1ncn(-c2ccc(N3CCN(c4ccc(OCC5COC(Cn6cncn6)(c6ccc(Cl)cc6Cl)O5)cc4)CC3)cc2)c1=O (stereo unspecified) [ITRACONAZOLE],MIC,Trichophyton rubrum,0.25 µg/mL
same,MIC,Aspergillus fumigatus,0.5 µg/mL
CC[C@@H](C)C[C@@H](C)/C=C/CC[C@@H](O)[C@H](Cc1ccc(O)cc1)NC.O=CO [TYROSCHERIN FORMATE],Selectivity Index,[1],1.3
same,Selectivity Index,[2],2.5
same,Selectivity Index,[3],10
same,Selectivity Index,[4],1.3
same,Selectivity Index,[5],1.3
same,IC50,[6],20 µg/mL
same,Selectivity Index,[7],10
same,IC50,KB,8.6 µg/mL
same,MIC,Staphylococcus aureus,8 µg/mL
same,MIC,"Escherichia coli; ATCC 25922, 24 h",16 µg/mL
same,MIC,Trichophyton rubrum,2 µg/mL
same,MIC,Aspergillus fumigatus,16 µg/mL
same,MIC,Candida parapsilosis,16 µg/mL
same,MIC,Candida albicans,2 µg/mL
CC[C@@H](C)C[C@@H](C)/C=C/CC[C@@H](O)[C@H](Cc1ccc(O)cc1)N(C)C.O=CO,Selectivity Index,[1],0.8
same,Selectivity Index,[2],1.5
same,Selectivity Index,[3],6.1
same,Selectivity Index,[4],0.8
same,Selectivity Index,[5],0.8
same,IC50,[6],24.3 µg/mL
same,Selectivity Index,[7],6.1
same,IC50,KB,16 µg/mL
same,MIC,Staphylococcus aureus,16 µg/mL
same,MIC,"Escherichia coli; ATCC 25922, 24 h",32 µg/mL
same,MIC,Trichophyton rubrum,4 µg/mL
same,MIC,Aspergillus fumigatus,32 µg/mL
same,MIC,Candida parapsilosis,32 µg/mL
same,MIC,Candida albicans,4 µg/mL
GENTAMICIN,MIC,Escherichia coli,8 µg/mL
Cc1onc(-c2ccccc2)c1C(=O)N[C@@H]1C(=O)N2[C@@H]1SC(C)(C)[C@@H]2C(=O)O [OXACILLIN],MIC,Staphylococcus aureus,0.5 µg/mL
OC(Cn1cncn1)(Cn1cncn1)c1ccc(F)cc1F [FLUCONAZOLE],MIC,Candida parapsilosis,4 µg/mL
same,MIC,Candida albicans,4 µg/mL
CC[C@@H](C)C[C@@H](C)/C=C/CC[C@@H](O)[C@H](Cc1ccc(O)cc1)NC [TYROSCHERIN 8],pIC50,MCF7 [8],5.21
same,pIC50,MCF7 [9],7.52
